Measured values reported in ChEMBL document CHEMBL5705897, “Characterization of WZ4003 and HTH-01-015 as selective inhibitors of the LKB1-tumour-suppressor-activated NUAK kinases” (Biochem J, 2014).
Calls of active or inactive are those of the source. The rule behind the calls is not given here.

How the values were obtained:
[1] = target: Testis-specific serine/threonine-protein kinase 1 (Homo sapiens) (UniProt Q9BXA7); assay: Inhibition of recombinant human N-terminal GST-tagged TSSK1 (1 to 367 residues) expressed in Escherichia coli assessed as remaining activity at 1 uM using KKKVSRSGLYRSPSMPENLNRPR as substrate incubated for 30 mins in presence of [gamma-33P]ATP by filter binding method relative to control
In short: (§1)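 Screened at the International Centre for Protein Kinase Profiling against a 140-kinase panel, with inhibitor at 0.1 or 1 μM; activity expressed as percentage of DMSO control reactions, mean of triplicate reactions.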

[2] = target: Serine/threonine-protein kinase PLK1 (Homo sapiens) (UniProt P53350); assay: Inhibition of recombinant human N-terminal His6-tagged PLK1 (1 to 603 residues) expressed in baculovirus infected Sf21 cells assessed as remaining activity at 1 uM using ISDELMDATFADQEAKKK as substrate incubated for 30 mins in presence of [gamma-33P]ATP by filter binding method relative to control; in short: as §1
[3] = target: MAP kinase-activated protein kinase 2 (Homo sapiens) (UniProt P49137); assay: Inhibition of recombinant human N-terminal GST/C-terminal Myc-tagged MAPKAPK2 (46 to 400 residues) expressed in Escherichia coli assessed as remaining activity at 1 uM using KKLNRTLSVA as substrate incubated for 30 mins in presence of [gamma-33P]ATP by filter binding method relative to control; in short: as §1
[4] = system: MEF; assay: Inhibition of NUAK1 in NUAK1+/+ MEF cells assessed as reduction in MYPT1 phosphorylation at Ser445 residues at 10 uM after 16 hrs by immunoblot analysis; type: cell-based; settings: Mus musculus
In short: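 U2OS cells or NUAK1+/+ MEFs treated with or without 10 μM inhibitor for 16 h, then 20 min in EDTA-PBS dissociation buffer with 10 μM inhibitor or DMSO; detached by tapping and 70 g 3 min spin, lysed immediately and immunoblotted for MYPT1 p-Ser445; three separate experiments.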

[5] = target: T1, Aurora kinase A (Homo sapiens) (UniProt O14965); assay: Inhibition of recombinant human N-terminal […] Aurora A (2 to 403 residues) expressed in Escherichia coli assessed as remaining activity at 1 uM using LRRLSLGLRRLSLGLRRLSLGLRRLSLG as substrate incubated for 30 mins in presence of [gamma-33P]ATP by filter binding method relative to control; in short: as §1
T1 sequence (whole entry): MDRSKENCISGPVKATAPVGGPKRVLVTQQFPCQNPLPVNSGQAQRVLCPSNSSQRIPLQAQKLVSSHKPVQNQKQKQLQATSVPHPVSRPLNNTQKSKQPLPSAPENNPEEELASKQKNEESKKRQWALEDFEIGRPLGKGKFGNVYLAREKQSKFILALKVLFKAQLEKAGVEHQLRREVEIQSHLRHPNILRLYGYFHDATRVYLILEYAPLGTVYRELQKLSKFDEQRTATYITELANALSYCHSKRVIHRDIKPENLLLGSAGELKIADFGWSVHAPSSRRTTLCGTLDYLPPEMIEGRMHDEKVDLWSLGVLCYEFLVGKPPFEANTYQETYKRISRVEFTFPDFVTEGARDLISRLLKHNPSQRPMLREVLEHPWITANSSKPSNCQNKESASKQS

[6] = target: MAP/microtubule affinity-regulating kinase 3 (Homo sapiens) (UniProt P27448); assay: Inhibition of recombinant human N-terminal His6-tagged MARK3 (2 to 729 residues) expressed in baculovirus infected Sf21 cells assessed as remaining activity at 1 uM using CHKtide as substrate incubated for 30 mins in presence of [gamma-33P]ATP by filter binding method relative to control; in short: as §1
Sequence of MAP/microtubule affinity-regulating kinase 3 (Homo sapiens) (P27448 whole entry, looked up, the tested form may be a part): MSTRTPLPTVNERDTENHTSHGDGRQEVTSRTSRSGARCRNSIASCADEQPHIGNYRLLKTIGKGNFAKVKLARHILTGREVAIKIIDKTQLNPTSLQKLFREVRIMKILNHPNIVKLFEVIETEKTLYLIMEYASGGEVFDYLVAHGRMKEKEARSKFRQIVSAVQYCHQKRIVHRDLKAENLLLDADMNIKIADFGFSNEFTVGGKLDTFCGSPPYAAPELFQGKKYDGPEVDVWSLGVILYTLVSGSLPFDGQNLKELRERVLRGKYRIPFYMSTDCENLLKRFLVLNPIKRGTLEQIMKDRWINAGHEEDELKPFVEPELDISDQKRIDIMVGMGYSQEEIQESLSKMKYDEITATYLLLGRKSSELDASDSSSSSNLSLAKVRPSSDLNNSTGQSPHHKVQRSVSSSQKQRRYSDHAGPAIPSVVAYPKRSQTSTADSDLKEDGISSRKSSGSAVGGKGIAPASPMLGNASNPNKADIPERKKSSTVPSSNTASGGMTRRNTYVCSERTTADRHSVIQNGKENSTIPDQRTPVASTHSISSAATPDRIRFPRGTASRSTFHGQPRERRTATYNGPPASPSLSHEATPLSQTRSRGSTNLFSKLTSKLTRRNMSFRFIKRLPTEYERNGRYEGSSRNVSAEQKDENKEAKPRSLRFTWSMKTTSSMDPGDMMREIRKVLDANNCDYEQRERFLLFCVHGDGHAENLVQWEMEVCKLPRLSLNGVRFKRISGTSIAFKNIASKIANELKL

Sequence of MAP kinase-activated protein kinase 2 (Homo sapiens) (P49137 whole entry, looked up, the tested form may be a part): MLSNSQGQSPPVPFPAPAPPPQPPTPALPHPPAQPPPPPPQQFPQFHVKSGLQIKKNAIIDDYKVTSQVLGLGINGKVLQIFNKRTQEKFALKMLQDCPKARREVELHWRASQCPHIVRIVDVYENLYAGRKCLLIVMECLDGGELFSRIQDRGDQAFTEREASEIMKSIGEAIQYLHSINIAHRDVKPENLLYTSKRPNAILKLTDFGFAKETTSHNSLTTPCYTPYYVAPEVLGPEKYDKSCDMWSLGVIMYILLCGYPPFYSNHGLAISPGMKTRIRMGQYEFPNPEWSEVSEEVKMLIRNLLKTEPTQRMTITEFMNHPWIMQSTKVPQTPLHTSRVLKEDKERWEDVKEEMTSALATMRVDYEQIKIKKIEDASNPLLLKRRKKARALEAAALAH
Sequence of Testis-specific serine/threonine-protein kinase 1 (Homo sapiens) (Q9BXA7 whole entry, the tested form may be a part): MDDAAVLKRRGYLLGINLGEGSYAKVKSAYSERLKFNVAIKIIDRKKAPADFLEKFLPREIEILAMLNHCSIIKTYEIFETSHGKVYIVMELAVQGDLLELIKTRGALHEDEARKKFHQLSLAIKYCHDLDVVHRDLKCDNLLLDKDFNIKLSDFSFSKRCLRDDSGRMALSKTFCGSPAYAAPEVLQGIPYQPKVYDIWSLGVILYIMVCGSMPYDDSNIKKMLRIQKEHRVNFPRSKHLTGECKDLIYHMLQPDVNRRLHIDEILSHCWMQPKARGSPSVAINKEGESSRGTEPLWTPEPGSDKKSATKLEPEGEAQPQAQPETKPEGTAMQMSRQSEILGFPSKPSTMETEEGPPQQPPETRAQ
Sequence of Serine/threonine-protein kinase PLK1 (Homo sapiens) (P53350 whole entry, the tested form may be a part): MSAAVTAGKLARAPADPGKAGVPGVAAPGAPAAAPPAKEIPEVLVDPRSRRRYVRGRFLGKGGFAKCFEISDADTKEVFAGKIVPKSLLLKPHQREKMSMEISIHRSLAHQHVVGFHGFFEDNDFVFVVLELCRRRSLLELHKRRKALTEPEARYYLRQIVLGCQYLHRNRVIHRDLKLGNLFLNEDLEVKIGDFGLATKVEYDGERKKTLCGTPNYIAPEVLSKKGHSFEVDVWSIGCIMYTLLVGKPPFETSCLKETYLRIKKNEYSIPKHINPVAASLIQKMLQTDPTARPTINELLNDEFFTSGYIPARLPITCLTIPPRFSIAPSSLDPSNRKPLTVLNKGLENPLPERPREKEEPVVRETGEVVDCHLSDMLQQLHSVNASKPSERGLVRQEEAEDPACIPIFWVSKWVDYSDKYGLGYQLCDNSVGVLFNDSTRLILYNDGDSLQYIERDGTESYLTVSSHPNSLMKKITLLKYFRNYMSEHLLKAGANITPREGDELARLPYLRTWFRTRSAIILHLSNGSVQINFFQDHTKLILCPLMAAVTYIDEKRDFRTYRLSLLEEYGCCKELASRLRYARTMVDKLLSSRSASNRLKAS

CCC(=O)Nc1cccc(Oc2nc(Nc3ccc(N4CCN(C)CC4)cc3OC)ncc2Cl)c1
Activity [1]: 58% | Activity [2]: 84% | Activity [3]: 82% | inhibition [4]: Active | Activity [5]: 75% | Activity [6]: 51%
